# High-throughput results as filed in PubChem BioAssay.
# Cardio protect: myocardial damage modulation in H9c2 cells; AID 588492; 360,000 compounds, 0.63% hits; protection from H2O2 cell death, % at 20 µM; H9c2 cardiomyocytes, H2O2 injury protection, ATPLite, 2 h;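 active = compounds giving at least 50% protection of heart cells from peroxide-induced death in the single-dose screen, raw or plate-pattern-corrected value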;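 note: 0% = DMSO wells with peroxide and 100% = DMSO wells without peroxide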
# MIN6 prolif: MIN6 beta-cell proliferation induction | 330,000 compounds, 0.29% hits | AID 2380 | proliferation, % at 10 µM | MIN6 cells proliferation, ATPlite luminescence, 48 h; cells starved in 0.2% serum; 100% = growth in 10% serum;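 active = compounds whose signal lies at least 3.5 SD above the mean of all wells on their plate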;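 note: 0% = DMSO-treated cells in low-serum medium and 100% = 10% serum control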
# iPSC survival up: enhancers of human iPSC single-cell survival. AID 602274. hiPSC single-cell survival, ATPlite luminescence; 100% = ROCK inhibitor wells, 0% = DMSO. survival enhancement, % at 20 µM. 360,000 compounds, 0.044% hits; in the data active = survival enhancement above about 18%;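 note: cells exposed to compounds for 16 hours before the ATP read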
# UCH37 inh: blocks the human deubiquitinase UCH37. inhibition, % (concentration not given with the values). Q9Y5K5. 330,000 compounds, 0.33% hits. purified proteasome/UCH37, Ub-AMC cleavage fluorescence;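 active = mean inhibition over replicate wells above about 20%, limit read from the data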;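 note: 0% = compound-free wells with enzyme and 100% = wells lacking proteasome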
# Target sequence (Q9Y5K5 whole entry, looked up): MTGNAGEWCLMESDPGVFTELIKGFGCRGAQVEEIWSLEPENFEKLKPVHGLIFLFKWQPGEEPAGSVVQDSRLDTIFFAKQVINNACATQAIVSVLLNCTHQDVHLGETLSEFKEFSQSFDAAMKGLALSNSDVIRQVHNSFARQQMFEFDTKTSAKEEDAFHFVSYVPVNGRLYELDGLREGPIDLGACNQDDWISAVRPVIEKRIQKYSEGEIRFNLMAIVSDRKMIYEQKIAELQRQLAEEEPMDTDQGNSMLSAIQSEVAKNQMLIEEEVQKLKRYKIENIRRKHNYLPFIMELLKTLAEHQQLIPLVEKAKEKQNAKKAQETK
#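 assay system = human UCH37 enzyme supplied as purified proteasome complex | amount = proteasome at 0.15 nM in the dispensed enzyme solution | schedule = 30 min compound-proteasome preincubation then 25 min substrate reaction, room temperature | measured by = fluorescence, ex 355 nm, em 460 nm | benchmarks = no-proteasome wells (full inhibition) and compound-free wells (no inhibition)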
# CRFR2-BP antag: CRF-BP/CRF-R2 complex antagonism. inhibition, % at 11.8 µM. HEK293 CRF-R2/CRF-BP, CRF-induced calcium fluorescence. 350,000 compounds, 0.59% hits;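 active = inhibition of the ligand-induced calcium signal above about 50% at the single tested concentration, limit read from the data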
# CRFR2-BP ag: agonists of human CRF-binding protein/CRF-R2 receptor complex; HEK293 CRF-R2/CRF-BP, calcium dye fluorescence (FLIPR); percent of saturating CRF peptide response; activation, % at 13.2 µM; 350,000 compounds, 0.46% hits;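 active = activation of at least 50%, plus an integration ratio under a set limit after plate pattern correction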;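 note: plate controls were neutral control wells without compound for no effect and CRF at EC100 for full effect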
# * = called active by the depositor; i = inactive; nt = not tested or not shown. Hits are enriched below; roughly 2.1% of the tested compounds scored in any of these assays.
SMILES,Cardio protect,MIN6 prolif,iPSC survival up,UCH37 inh,CRFR2-BP antag,CRFR2-BP ag
CCOc1ccccc1-n1c(C)nc2cc(C(=O)O)ccc21,2.2,2.4,-0.5,4.8,70.2*,0.9
N#Cc1ccc(NC(=O)COC(=O)CSc2nnc(-c3ccc(Cl)cc3)o2)cc1,-4.0,0.7,4.5,-0.6,51.6*,3.9
Cc1ccc(-c2cc(C(=O)N/N=C/c3c(C)nn(-c4ccccc4)c3C)n[nH]2)s1,72.5*,nt,-0.2,nt,-58.1,0.4
COc1ccc(NS(=O)(=O)c2cc([N+](=O)[O-])ccc2N/N=C/c2c(C)[nH]c3ccccc23)cc1,3.0,nt,-2.9,11.4,-41.9,50.5*
CCCCCCCCCCCCCCCCn1cc[n+](C)c1,-11.4,-4.1,-5.8,75.9*,24.1,4.3
O=C(CNC(=O)c1ccccc1F)NN=Cc1cccs1,nt,nt,nt,1.1,nt,nt
Clc1ccc(-c2ccc(-c3nn4c(-c5ccco5)nnc4s3)o2)cc1,25.5,-1.6,4.9,-19.6,-39.7,-1.5
O=c1[nH]c(CN2CCCC2)nc2sc3c(c12)CCC3,55.8*,2.3,-0.3,-34.6,6.8,2.2
Cc1c(N=C2N=C(NC(=O)c3ccc(F)cc3)c3ccccc32)c(=O)n(-c2ccccc2)n1C,-19.1,-6.4,1.5,3.9,-54.2,65.3*
O=C(c1ccc(N2CCNCC2)cc1)c1cccnc1,6.4,-0.8,1.5,6.6,61.8*,-2.8
O=C(NCCOC(=O)C1COc2ccccc2O1)c1cccnc1 (stereo unspecified),12.2,-1.4,10.5,1.6,-91.4,64.2*
CC(=O)c1ccc2c3c(cccc13)C(=O)N(c1c(C)nn(C)c1C)C2=O,0.9,-1.8,0.1,8.5,-1.9,1.5
CC(=O)N1CCC2(CC1)CC(=NNC(=S)Nc1ccccc1F)c1cc(O)ccc1O2,nt,nt,nt,-54.1,nt,nt
O=C1c2ccccc2NC(c2cn[nH]c2-c2ccc(Cl)cc2)N1O (stereo unspecified),66.6*,-1.3,0.8,nt,5.2,-0.4
Cc1ccc(CN2CCN(N=Cc3ccc(N(C)C)cc3)CC2)cc1,nt,nt,nt,-1.6,nt,nt
Cc1ccc([C@@H]2CC=C(C(=O)O)[C@H](c3ccccc3)N2S(=O)(=O)c2ccc(C)cc2)cc1,-1.3,-5.3,-1.6,4.3,5.3,-0.2
COc1ccc(C=NNc2nc(-c3ccc(Cl)cc3)cc(C(F)(F)F)n2)c(OC)c1,nt,nt,nt,5.0,nt,nt
O=C(COC(=O)C(Cc1ccccc1)NC(=O)c1cccs1)NCc1ccccc1 (stereo unspecified),-5.5,-0.4,3.1,5.2,9.3,-4.7
N#CC(C#N)=NNc1ccc(S(=O)(=O)N2CCCCC2)cc1,-13.0,0.0,-2.8,8.2,66.1*,98.8*
COc1cccc(OC)c1-c1nn2c(-c3ccco3)nnc2s1,53.6*,1.1,-0.1,1.2,-27.7,0.4
COC(=O)/C=C/c1ccc(OC(=O)OC)c(OC(=O)OC)c1,61.9*,nt,-1.0,0.3,2.9,-2.1
COc1ccc(NC(=O)COC(=O)Cn2nnc3ccccc32)cc1,1.4,-1.4,-1.8,0.0,3.2,-0.5
CC1(C)CN=c2sc(=Cc3ccc(Cl)cc3)c(=O)n2C1,nt,nt,nt,-167.3,nt,nt
COc1ccc(NC(=O)COC(=O)CCc2nc3ccccc3c(=O)[nH]2)cc1Cl,33.0,-1.8,-0.4,0.8,6.2,0.4
CC(CC(=O)Nc1ccccn1)=NNC(=O)c1ccc2ccccc2c1,nt,nt,nt,4.1,nt,nt
SMILES,Cardio protect,MIN6 prolif,iPSC survival up,UCH37 inh,CRFR2-BP antag,CRFR2-BP ag
COc1ccc(NC(=S)N(Cc2cccnc2)Cc2cc3cc(OC)c(OC)cc3[nH]c2=O)cc1,65.9*,2.9,0.3,-7.9,14.5,-0.3
O=C(NN=Cc1ccc2cccc(OCc3ccccc3)c2n1)c1ccc(Cl)cc1,nt,nt,nt,-313.9,nt,nt
O=C(Cn1[nH]c(=O)c2ccccc2c1=O)OCC(=O)c1ccc(F)cc1,31.0,-3.8,-0.4,5.7,13.1,-3.7
CC(C)N(C(=O)[C@H]1C[C@H](CC(=O)NCCC2=CCCCC2)C(=O)N2CCc3c([nH]c4ccc(Cl)cc34)[C@]12C)C(C)C,-8.1,nt,-0.4,2.0,64.9*,-3.3
CCOC(=O)C1CCN(C(=O)CCNS(=O)(=O)c2ccc(C)cc2)CC1,-3.6,1.2,0.5,5.5,5.4,0.6
Cc1ccc(-c2n[nH]c(=O)c3ccccc23)cc1S(=O)(=O)NCCN1CCOCC1,48.8*,0.8,0.1,1.5,-16.6,1.1
CCOc1ccc(C=NNc2ccc(C(F)(F)F)cc2[N+](=O)[O-])cc1O,nt,nt,nt,9.3,nt,nt
COc1ccc(C=NNC(=O)c2cccnc2)cc1CSc1ccccn1,nt,nt,nt,3.6,nt,nt
CN(c1ccccc1)S(=O)(=O)c1ccc(NC(=O)c2ccco2)cc1,-1.7,-0.9,2.0,0.2,-47.8,3.4
N#Cc1ccc(N=c2ssnc2Cl)cc1,-4.5,-7.3,-1.9,6.2,1.6,8.2
Cc1ccc(C)c2nc3sc(C(=O)N4CCCc5ccccc54)c(N)c3cc12,6.9,-5.8,0.0,6.1,-153.9,60.4*
O=C1NC(c2ccc(Cl)c([N+](=O)[O-])c2)Nc2ccccc21 (stereo unspecified),55.0*,-0.9,1.9,3.8,-14.8,2.5
O=C1OCCN1C(=O)[C@H]1[C@H](c2ccc([N+](=O)[O-])cc2)C(c2ccc(F)cc2)=NN1c1ccc(Br)cc1,51.5*,nt,-0.3,3.7,-7.6,1.7
O=C(NCc1ccc(F)cc1)c1cccc2c1C(=O)c1ccc(N3CCC(Cc4ccccc4)CC3)cc1S2(=O)=O,-1.3,-1.8,-0.4,1.0,-51.4,125.9*
COc1cccc(OC)c1C(=O)Nc1ccc(Br)c(C(=O)c2ccccc2)c1,54.5*,-2.5,-0.1,-1.9,-6.1,0.8
O=C1CCC(C(=O)Nc2ccccc2N2CCOCC2)=NN1,6.4,-0.2,0.8,3.6,67.1*,-2.2
Cc1ccc(OCn2c(=O)sc3ccccc32)cc1,6.6,1.9,-2.6,0.3,55.0*,-1.7
O=C(COC(=O)[C@H](Cc1ccccc1)NC(=O)c1ccco1)NCc1ccccc1,4.3,0.9,-0.8,1.8,-72.0,78.8*
Cc1ccc(NC(=S)C2=C(O)c3ccccc3N(C)S2(=O)=O)cc1,-7.4,-3.2,5.3,20.9*,-3.5,-0.6
Brc1ccsc1C=NNc1ccccc1,nt,nt,nt,3.7,nt,nt
CCn1nc(C(=O)OCC(=O)c2c[nH]c3ccccc23)c2ccccc2c1=O,58.2*,0.9,2.1,0.9,3.8,-0.6
CCOC(=O)C1CCN(C(=O)c2ccc3c(=O)n4nc(Nc5ccccc5OC)sc4nc3c2)CC1,70.9*,nt,-0.7,nt,7.6,-1.1
O=C(Nc1ccc(Cc2ccncc2)cc1)c1cc(F)c(F)cc1Cl,0.5,-2.5,-0.5,2.8,7.4,0.7
Cc1ccc2oc(=O)c(/C=C(\O)c3sc(C)nc3C)nc2c1,10.8,0.0,2.2,8.2,-106.5,122.6*
Cc1cc(C)n(CCC(=O)N=Nc2c(O)[nH]c3ccc(Br)cc23)n1,5.4,1.1,-0.4,3.8,93.4*,0.7
O=C1CC(c2ccccc2)Sc2nc(-c3ccccc3)c(-c3ccccc3)n21 (stereo unspecified),0.3,-1.3,0.7,3.4,-12.4,-1.1
